Ends that are not written are not given here.

The source of these data is article PMC11718171 (Biophysics and Physicobiology, 2024).

One test deals with LgBiT. The settings on record: in vitro, grating-coupled interferometry; ref [27]; cited from earlier work.
In a further test the test system is Lg-CD86. Briefly: Orthogonality of labeling, Lg-CD86-expressing cells. The following applies: 10 nM each, simultaneous labeling, HEK293. The test is classed as cell-based, human. The method in brief:
(§1)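 HEK293A cells in DMEM with 5% FBS, seeded on coverslips and same-day transfected (Lipofectamine 3000, 1 µg total plasmid made up with pCAGGS) with LgBiT-, SNAP- or HaloTag-fused CD86 (1-277). Co-labeled with SF650-FiBiT, SNAP-cell TMR-star and Halo-JF549 in phenol red-free complete DMEM, 15 min, 37°C. Washed thrice, imaged in 0.01% BSA-HBSS. Bright spots counted against coverslip background.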

A further test relates to SNAP-CD86. The experiment in a line: Orthogonality of labeling, SNAP-CD86-expressing cells. The following applies: 10 nM each, simultaneous labeling, HEK293. The test is classed as cell-based, human. The gist of the method:
as §1

Test [1] can be described thus: Non-specific binding on coverslips. The settings on record: 10 nM, washed three times with complete phenol red-free DMEM, then BSA-HBSS. The method in brief:
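No cells: fluorescent HiBiT or FiBiT peptide diluted in phenol red-free DMEM with 5% FBS, penicillin, streptomycin and glutamine. Added to a dish containing a glass coverslip and held 15 min at 37°C. Washed three times, mounted in a chamber in HBSS with 0.01% BSA, then imaged at single-molecule level for adsorbed bright spots.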

Regarding “HiBiT: HiBiT peptide (~1.3 kDa), NanoLuc fragment (VSGWRLFKKIS; also: TMR label, site not given here)”, in the test on LgBiT, the “on-time of LgBiT-HiBiT interaction” value was ~ 12 min.
For `CN(C)c1ccc2c(-c3cc(C(=O)NCc4ccc(COc5nc(N)nc6nc[nH]c56)cc4)ccc3C(=O)[O-])c3ccc(=[N+](C)C)cc-3oc2c1` [SNAP-TMR], the “staining of Lg-CD86-expressing cells” value with Lg-CD86 was “not by SNAP-TMR nor Halo-JF549”. Besides, the “labeling of SNAP-CD86-expressing cells” value in the test with SNAP-CD86 is given as “labeled by SNAP-TMR ligand”.
As to TMR-DYKDDDDKGDGSVSGWRLFKKIS [TMR-FiBiT], in test [1], the “non-specific binding to coverslips” value is “greatly reduced the non-specific binding”.
